Test results from publication PMC10644204 (Pharmacology Research & Perspectives, 2023).
Where “and” joins values, the source holds several entries; their conditions need not be identical. Identical values can stand only once.

Columns and labels:
healthy participants = assay: Safety assessments; format: in vivo, human
Summary of the method: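 Part 2 healthy participants confined from Day −2 of period 1 to Day 9 of period 4. […] AEs monitored throughout, recording duration, severity, causality and outcome, alongside safety ECGs, laboratory tests, physical examination and vital signs.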

[1] = Plasma pharmacokinetics, part 1 sentinel cohort; format: in vivo, human
Summary of the method: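 Part 1: healthy participants (n = 8) randomised 3:1 to test compound 500 mg or placebo orally once daily for 7 days, given with a moderate-fat meal (~600 cal, 30% fat) 30 min before dosing. Plasma sampled within 40 min predose on Days 1, 5, 6 and 7, and on Day 7 at 0.5–48 h postdose. Validated UHPLC-MS/MS, range 3.00–1000 ng mL−1.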

[2] = part 2, GSK'254 100 mg (N = 40)
[3] = part 2, GSK'254 500 mg (N = 40)

C=C(C)[C@@H]1CC[C@]2(NCCN3CCS(=O)(=O)CC3)CC[C@]3(C)[C@H](CC[C@@H]4[C@@]5(C)CC=C(C6=CC[C@@](CF)(C(=O)O)CC6)C(C)(C)[C@@H]5CC[C@]43C)[C@@H]12 [GSK'254]
AE: Abdominal pain (healthy participants; [2]): 0 n (%)
AE: Acne (healthy participants; [2]): 2 (5) n (%)
AE: Diarrhea (healthy participants; [2]): 0 n (%)
AE: Gastrointestinal disorders (healthy participants; [2]): 1 (3) n (%)
AE: General disorders and administration site conditions (healthy participants; [2]): 0 n (%)
AE: Immune system disorders (healthy participants; [2]): 0 n (%)
AE: Infections and infestations (healthy participants; [2]): 0 n (%)
AE: Maculopapular rash (healthy participants; [2]): 1 (3) n (%)
AE: Medical device site dermatitis (healthy participants; [2]): 0 n (%)
AE: Nausea (healthy participants; [2]): 0 n (%)
AE: Nervous system disorders (healthy participants; [2]): 0 n (%)
AE: Renal and urinary disorders (healthy participants; [2]): 0 n (%)
AE: Reproductive system and breast disorders (healthy participants; [2]): 0 n (%)
AE: Respiratory, thoracic, and mediastinal disorders (healthy participants; [2]): 1 (3) n (%)
AE: Skin and subcutaneous tissue disorders (healthy participants; [2]): 3 (8) n (%)
AE: Vessel puncture site pain (healthy participants; [2]): 0 n (%)
Any AE (healthy participants; [2]): 5 (13) n (%)
Any drug-related AE (healthy participants; [2]): 2 n (%) and 2 (5) n (%)
Drug-related AE: Abdominal pain (healthy participants; [2]): 0 n (%)
Drug-related AE: Acne (healthy participants; [2]): 2 (5) n (%)
Drug-related AE: Diarrhea (healthy participants; [2]): 0 n (%)
Drug-related AE: Fatigue (healthy participants; [2]): 0 n (%)
Drug-related AE: Gastrointestinal disorders (healthy participants; [2]): 0 n (%)
Drug-related AE: General disorders and administration site conditions (healthy participants; [2]): 0 n (%)
Drug-related AE: Maculopapular rash (healthy participants; [2]): 0 n (%)
Drug-related AE: Nausea (healthy participants; [2]): 0 n (%)
Drug-related AE: Pruritus (healthy participants; [2]): 1 (3) n (%)
Drug-related AE: Renal and urinary disorders (healthy participants; [2]): 0 n (%)
Drug-related AE: Skin and subcutaneous tissue disorders (healthy participants; [2]): 2 (5) n (%)
Drug-related AE: Urinary hesitation (healthy participants; [2]): 0 n (%)
AE: Abdominal pain (healthy participants; [3]): 1 (3) n (%)
AE: Acne (healthy participants; [3]): 0 n (%)
AE: Diarrhea (healthy participants; [3]): 6 n (%) and 6 (15) n (%)
AE: Gastrointestinal disorders (healthy participants; [3]): 7 (18) n (%)
AE: General disorders and administration site conditions (healthy participants; [3]): 3 (8) n (%)
AE: Immune system disorders (healthy participants; [3]): 0 n (%)
AE: Infections and infestations (healthy participants; [3]): 1 (3) n (%)
AE: Maculopapular rash (healthy participants; [3]): 1 (3) n (%)
AE: Medical device site dermatitis (healthy participants; [3]): 2 (5) n (%)
AE: Nausea (healthy participants; [3]): 2 (5) n (%)
AE: Nervous system disorders (healthy participants; [3]): 1 (3) n (%)
AE: Renal and urinary disorders (healthy participants; [3]): 0 n (%)
AE: Reproductive system and breast disorders (healthy participants; [3]): 0 n (%)
AE: Respiratory, thoracic, and mediastinal disorders (healthy participants; [3]): 0 n (%)
AE: Skin and subcutaneous tissue disorders (healthy participants; [3]): 2 (5) n (%)
AE: Vessel puncture site pain (healthy participants; [3]): 0 n (%)
Any AE (healthy participants; [3]): 10 (25) n (%)
Any drug-related AE (healthy participants; [3]): 7 n (%) and 7 (18) n (%)
Drug-related AE: Abdominal pain (healthy participants; [3]): 1 (3) n (%)
Drug-related AE: Acne (healthy participants; [3]): 0 n (%)
Drug-related AE: Fatigue (healthy participants; [3]): 0 n (%)
Drug-related AE: Gastrointestinal disorders (healthy participants; [3]): 6 (15) n (%)
Drug-related AE: General disorders and administration site conditions (healthy participants; [3]): 0 n (%)
Drug-related AE: Maculopapular rash (healthy participants; [3]): 1 (3) n (%)
Drug-related AE: Nausea (healthy participants; [3]): 2 (5) n (%)
Drug-related AE: Pruritus (healthy participants; [3]): 0 n (%)
Drug-related AE: Renal and urinary disorders (healthy participants; [3]): 0 n (%)
Drug-related AE: Skin and subcutaneous tissue disorders (healthy participants; [3]): 1 (3) n (%)
Drug-related AE: Urinary hesitation (healthy participants; [3]): 0 n (%)
AUC ([1]; human, plasma, oral, 500 mg): 68800 ng·h/mL
Cmax ([1]; human, plasma, oral, 500 mg): 4440 ng/mL
Cτ, geometric mean (%CVb) ([1]; part 1, GSK'254 500 mg QD 7 days, moderate-fat meal, Day 7, n = 6): 2080 ng mL^−1 and 2080 (32.4) ng mL^−1
